In ChEMBL document CHEMBL1152935, “Synthesis and structure-activity relationships of radicicol derivatives and WNT-5A expression inhibitory activity” (Bioorg Med Chem, 2009):

assay: Inhibition of HSP90; conditions: not given

| IC50 | SMILES |
| --- | --- |
| 0.09 µM | C[C@H]1C[C@H]2O[C@@H]2CC/C=C/C(=O)Cc2c(Cl)c(O)cc(O)c2C(=O)O1 [POCHONIN A] |

assay: Inhibition of WNT5A mRNA expression in human dermal papilla cells after 24 hrs by quantigene assay; type: functional, cell-based; conditions: not given
How it was run: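 Human dermal papilla cells (gift, fifth subculture) in MEM with 12% FBS, seeded at 1 × 10⁴ cells/well, cultured overnight, then exposed 24 h to compounds or no-compound medium. WNT-5A mRNA quantified by branched-DNA QuantiGene: lysates on capture plate, WNT-5A probes 53 °C 20 h, amplifier then alkaline phosphatase probe each 46 °C 1 h, Lumi-Phos Plus 46 °C 30 min, luminescence read. IC50 reported.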

| IC50 | SMILES |
| --- | --- |
| > 50 µM | C[C@@H]1C[C@@H](O)[C@H](Cl)/C=C\C=C\C(=O)Cc2c(Cl)c(O)cc(O)c2C(=O)O1 |
| 13.3 µM | C[C@@H]1C[C@@H](O)C(Cl)/C=C\C=C\C(=O)Cc2c(Cl)c(O)cc(O)c2C(=O)O1 (single isomer, unassigned) |

same assay, conditions: Homo sapiens, 24 h

| IC50 | SMILES |
| --- | --- |
| > 100 µM | C[C@@H]1C[C@H]2O[C@@H]2CC/C=C/[C@@H](O)Cc2c(Cl)c(O)cc(O)c2C(=O)O1 |
| 1.89 µM | C[C@@H]1C[C@H]2O[C@@H]2CC/C=C/[C@H](O)Cc2c(Cl)c(O)cc(O)c2C(=O)O1 |
| > 100 µM | C[C@@H]1C[C@H]2O[C@@H]2CCCC[C@@H](O)Cc2c(Cl)c(O)cc(O)c2C(=O)O1 |
| > 50 µM | C[C@@H]1C[C@H]2O[C@@H]2C/C=C/C[C@H](O)Cc2c(Cl)c(O)cc(O)c2C(=O)O1 |
| > 100 µM | COc1cc(O)c2c(c1Cl)C[C@@H](O)/C=C/CC[C@H]1O[C@@H]1C[C@@H](C)OC2=O |
| 1.22 µM | CO/N=C1/C=C/C=C\[C@H]2O[C@@H]2C[C@@H](C)OC(=O)c2c(O)cc(O)c(Cl)c2C1 |
| > 50 µM | C[C@@H]1C[C@H]2O[C@@H]2[C@H](Sc2ccccc2)CCCC(=O)Cc2c(Cl)c(O)cc(O)c2C(=O)O1 |
| 0.51 µM | C[C@@H]1C[C@H]2O[C@@H]2\C=C/C=C/C(=N\OCc2ccccc2)Cc2c(Cl)c(O)cc(O)c2C(=O)O1 |
| 0.15 µM | CO\N=C1/C=C/C=C\[C@H]2O[C@@H]2C[C@@H](C)OC(=O)c2c(O)cc(O)c(Cl)c2C1 |
| 0.06 µM | C[C@@H]1C[C@H]2O[C@@H]2\C=C/C=C/C(=N/OCc2ccccc2)Cc2c(Cl)c(O)cc(O)c2C(=O)O1 |
| > 50 µM | C[C@@H]1C[C@@H](O)C/C=C\CCC(=O)Cc2c(Cl)c(O)cc(O)c2C(=O)O1 |
| 15.7 µM | C[C@@H]1C[C@H]2OC(=O)O[C@H]2/C=C\C=C\C(=O)Cc2c(Cl)c(O)cc(O)c2C(=O)O1 |
| 2.34 µM | CC(=O)S[C@@H]1/C=C/CC(=O)Cc2c(Cl)c(O)cc(O)c2C(=O)O[C@H](C)C[C@H]2O[C@@H]21 |
| 0.26 µM | C[C@@H]1C[C@H]2O[C@@H]2\C=C/C=C/C(=N\O)Cc2c(Cl)c(O)cc(O)c2C(=O)O1 |
| 3.76 µM | COc1cc(OC)c2c(c1Cl)CC(=O)/C=C/C=C\[C@H]1O[C@@H]1C[C@@H](C)OC2=O [DIMETHYL RADICICOL] |
| 0.3 µM | CC(=O)Oc1cc(OC(C)=O)c2c(c1Cl)CC(=O)/C=C/C=C\[C@H]1O[C@@H]1C[C@@H](C)OC2=O [RADICICOL DIACETATE] |
| 15 µM | C[C@@H]1C[C@H]2O[C@@H]2CCCCC(=O)Cc2cc(O)cc(O)c2C(=O)O1 [TETRAHYDROMONOCILLIN I] |
| 2.24 µM | C[C@@H]1C[C@H]2O[C@@H]2CCCCC(=O)Cc2c(Cl)c(O)cc(O)c2C(=O)O1 [TETRAHYDRORADICICOL] |

Further lines, the compound ahead of its results:

| SMILES | IC50 |
| --- | --- |
| C[C@@H]1C[C@H]2O[C@@H]2CCCC[C@H](O)Cc2c(Cl)c(O)cc(O)c2C(=O)O1 | 5.89 µM |
| C[C@@H]1C[C@H]2O[C@@H]2C/C=C/C[C@@H](O)Cc2c(Cl)c(O)cc(O)c2C(=O)O1 | > 50 µM |
| C[C@@H]1C/C=C/CC/C=C/[C@H](O)Cc2cc(O)cc(O)c2C(=O)O1 | > 50 µM |
| CC(=O)S[C@@H]1/C=C\CC(=O)Cc2c(Cl)c(O)cc(O)c2C(=O)O[C@H](C)C[C@H]2O[C@@H]21 | 0.5 µM |
| C[C@@H]1C[C@H]2O[C@@H]2/C=C\C=C\[C@H](O)Cc2c(Cl)c(O)cc(O)c2C(=O)O1 | 2.07 µM |
| C[C@@H]1C[C@@H](O)CC/C=C/CC(=O)Cc2c(Cl)c(O)cc(O)c2C(=O)O1 | > 50 µM |
| C[C@@H]1C[C@@H](O)CCCCCC(=O)Cc2c(Cl)c(O)cc(O)c2C(=O)O1 | > 50 µM |
| C[C@@H]1CC(O)C2C=CC(CC(=O)Cc3c(Cl)c(O)cc(O)c3C(=O)O1)O2 (stereo partly drawn) | > 50 µM |
| C[C@@H]1C[C@H]2O[C@@H]2C/C=C/CC(=O)Cc2c(Cl)c(O)cc(O)c2C(=O)O1 | 7.69 µM |
| C[C@@H]1C[C@H]2O[C@@H]2CC/C=C/[C@H](O)Cc2cc(O)cc(O)c2C(=O)O1 | 13.2 µM |
| C[C@@H]1C[C@H]2O[C@@H]2C(Sc2ccccc2)/C=C\CC(=O)Cc2c(Cl)c(O)cc(O)c2C(=O)O1 (stereo partly drawn) | 0.27 µM |
| COc1cc(OC)c2c(c1Cl)C[C@@H](O)/C=C/CC[C@H]1O[C@@H]1C[C@@H](C)OC2=O | > 100 µM |
| CC(=O)Oc1cc(OC(C)=O)c2c(c1Cl)CC(OC(C)=O)/C=C/CC[C@H]1O[C@@H]1C[C@@H](C)OC2=O (stereo partly drawn) | > 100 µM |
| C[C@@H]1CCCCCCCC(=O)Cc2cc(O)cc(O)c2C(=O)O1 | > 50 µM |
| C[C@@H]1C[C@@H](O)[C@@H](O)/C=C\C=C\C(=O)Cc2c(Cl)c(O)cc(O)c2C(=O)O1 | > 50 µM |
| C[C@@H]1C/C=C/CC/C=C/[C@@H](O)Cc2cc(O)cc(O)c2C(=O)O1 | > 50 µM |
| C[C@@H]1C[C@H]2S[C@@H]2/C=C\C=C\C(=O)Cc2c(Cl)c(O)cc(O)c2C(=O)O1 | 9.13 µM |
| C[C@@H]1C[C@H]2O[C@@H]2CC/C=C/C(=O)Cc2cc(O)cc(O)c2C(=O)O1 [MONOCILLIN III] | 9.43 µM |
| C[C@@H]1C[C@H]2O[C@@H]2/C=C\C=C\C(=O)Cc2cc(O)cc(O)c2C(=O)O1 [MONOCILLIN I] | 1.93 µM |
| C[C@H]1C[C@H]2O[C@@H]2CC/C=C/C(=O)Cc2c(Cl)c(O)cc(O)c2C(=O)O1 [POCHONIN A] | 2.64 µM |
| C[C@@H]1C[C@H]2O[C@@H]2/C=C\C=C\C(=O)Cc2c(Cl)c(O)cc(O)c2C(=O)O1 [RADICICOL] | 0.19 µM |

assay: Cytotoxicity against human dermal papilla cells by Alamar blue assay; type: cell-based; conditions: read-out: TC50 (the source's name)
How it was run: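 Dermal papilla cells seeded at 5 × 10³ cells/well, grown 16 h in MEM with 12% FBS, then given medium with or without test compounds for 24 h. Medium swapped for one containing 10% Alamar Blue and cells cultured 4 h more; fluorescence read at Ex 544 nm/Em 590 nm. TC50 reported.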

| SMILES | CC50 |
| --- | --- |
| C[C@@H]1C[C@H]2O[C@@H]2CCCC[C@H](O)Cc2c(Cl)c(O)cc(O)c2C(=O)O1 | > 100 µM |
| C[C@@H]1C[C@H]2O[C@@H]2CC/C=C/[C@@H](O)Cc2c(Cl)c(O)cc(O)c2C(=O)O1 | > 100 µM |
| C[C@@H]1C[C@H]2O[C@@H]2CC/C=C/[C@H](O)Cc2c(Cl)c(O)cc(O)c2C(=O)O1 | > 100 µM |
| C[C@@H]1C[C@H]2O[C@@H]2CCCC[C@@H](O)Cc2c(Cl)c(O)cc(O)c2C(=O)O1 | > 100 µM |
| CC(=O)S[C@@H]1/C=C\CC(=O)Cc2c(Cl)c(O)cc(O)c2C(=O)O[C@H](C)C[C@H]2O[C@@H]21 | > 100 µM |
| C[C@@H]1C[C@H]2O[C@@H]2/C=C\C=C\[C@H](O)Cc2c(Cl)c(O)cc(O)c2C(=O)O1 | > 100 µM |
| C[C@@H]1C[C@H]2O[C@@H]2C/C=C/CC(=O)Cc2c(Cl)c(O)cc(O)c2C(=O)O1 | > 100 µM |
| CO/N=C1/C=C/C=C\[C@H]2O[C@@H]2C[C@@H](C)OC(=O)c2c(O)cc(O)c(Cl)c2C1 | > 100 µM |
| C[C@@H]1C[C@H]2O[C@@H]2CC/C=C/[C@H](O)Cc2cc(O)cc(O)c2C(=O)O1 | > 100 µM |
| C[C@@H]1C[C@H]2O[C@@H]2C(Sc2ccccc2)/C=C\CC(=O)Cc2c(Cl)c(O)cc(O)c2C(=O)O1 (stereo partly drawn) | > 50 µM |
| C[C@@H]1C[C@H]2O[C@@H]2[C@H](Sc2ccccc2)CCCC(=O)Cc2c(Cl)c(O)cc(O)c2C(=O)O1 | > 50 µM |
| C[C@@H]1C[C@H]2O[C@@H]2\C=C/C=C/C(=N\OCc2ccccc2)Cc2c(Cl)c(O)cc(O)c2C(=O)O1 | 65.6 µM |
| CO\N=C1/C=C/C=C\[C@H]2O[C@@H]2C[C@@H](C)OC(=O)c2c(O)cc(O)c(Cl)c2C1 | > 100 µM |
| C[C@@H]1C[C@H]2S[C@@H]2/C=C\C=C\C(=O)Cc2c(Cl)c(O)cc(O)c2C(=O)O1 | 28.2 µM |
| C[C@@H]1C[C@H]2O[C@@H]2\C=C/C=C/C(=N/OCc2ccccc2)Cc2c(Cl)c(O)cc(O)c2C(=O)O1 | 42.1 µM |
| C[C@@H]1C[C@H]2OC(=O)O[C@H]2/C=C\C=C\C(=O)Cc2c(Cl)c(O)cc(O)c2C(=O)O1 | 28.1 µM |
| CC(=O)S[C@@H]1/C=C/CC(=O)Cc2c(Cl)c(O)cc(O)c2C(=O)O[C@H](C)C[C@H]2O[C@@H]21 | > 100 µM |
| C[C@@H]1C[C@H]2O[C@@H]2\C=C/C=C/C(=N\O)Cc2c(Cl)c(O)cc(O)c2C(=O)O1 | 89.5 µM |
| C[C@@H]1C[C@@H](O)C(Cl)/C=C\C=C\C(=O)Cc2c(Cl)c(O)cc(O)c2C(=O)O1 (single isomer, unassigned) | 42 µM |
| COc1cc(OC)c2c(c1Cl)CC(=O)/C=C/C=C\[C@H]1O[C@@H]1C[C@@H](C)OC2=O [DIMETHYL RADICICOL] | 8.4 µM |
| C[C@@H]1C[C@H]2O[C@@H]2CC/C=C/C(=O)Cc2cc(O)cc(O)c2C(=O)O1 [MONOCILLIN III] | 28.9 µM |
| C[C@@H]1C[C@H]2O[C@@H]2/C=C\C=C\C(=O)Cc2cc(O)cc(O)c2C(=O)O1 [MONOCILLIN I] | 2.9 µM |
| C[C@H]1C[C@H]2O[C@@H]2CC/C=C/C(=O)Cc2c(Cl)c(O)cc(O)c2C(=O)O1 [POCHONIN A] | 57.3 µM |
| CC(=O)Oc1cc(OC(C)=O)c2c(c1Cl)CC(=O)/C=C/C=C\[C@H]1O[C@@H]1C[C@@H](C)OC2=O [RADICICOL DIACETATE] | 29.1 µM |
| C[C@@H]1C[C@H]2O[C@@H]2/C=C\C=C\C(=O)Cc2c(Cl)c(O)cc(O)c2C(=O)O1 [RADICICOL] | 15.3 µM |
| C[C@@H]1C[C@H]2O[C@@H]2CCCCC(=O)Cc2c(Cl)c(O)cc(O)c2C(=O)O1 [TETRAHYDRORADICICOL] | > 100 µM |
